Reference: ChEMBL document CHEMBL1125457, “Inhibitors of acyl-CoA:cholesterol acyltransferase. 1. Identification and structure-activity relationships of a novel series of fatty acid anilide hypocholesterolemic agents” (J Med Chem, 1992)

Legend:
O-acyltransferase [1] = biological target: T1, O-acyltransferase (Oryctolagus cuniculus, UniProt G1SFD9); test: In vitro inhibition of acyl coenzyme A:cholesterol acyltransferase, in intestinal microsomes isolated from cholesterol-fed rabbits; parameters: species or system Intestine
T1 sequence (G1SFD9 1-524): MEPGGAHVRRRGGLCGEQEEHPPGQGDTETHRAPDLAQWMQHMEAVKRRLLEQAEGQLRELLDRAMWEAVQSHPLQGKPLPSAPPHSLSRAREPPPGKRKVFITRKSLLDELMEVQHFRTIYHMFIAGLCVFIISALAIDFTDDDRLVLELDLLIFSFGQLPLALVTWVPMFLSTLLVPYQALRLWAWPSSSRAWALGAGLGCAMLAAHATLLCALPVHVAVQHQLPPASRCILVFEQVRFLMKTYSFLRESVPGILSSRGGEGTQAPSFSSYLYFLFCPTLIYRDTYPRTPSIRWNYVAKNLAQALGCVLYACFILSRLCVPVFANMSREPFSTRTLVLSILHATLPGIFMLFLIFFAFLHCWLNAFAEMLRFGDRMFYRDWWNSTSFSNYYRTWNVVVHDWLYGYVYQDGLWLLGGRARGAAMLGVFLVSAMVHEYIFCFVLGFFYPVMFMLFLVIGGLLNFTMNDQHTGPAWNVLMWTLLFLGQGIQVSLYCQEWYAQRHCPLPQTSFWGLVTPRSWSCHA
In short: (§1)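 Rabbit intestinal mucosa scraped, washed, homogenized in phosphate/KCl/EDTA/sucrose buffer; microsomes pelleted at 100000g and stored at -70 °C. Microsomes (0.3 mg protein) with BSA (0.5 mg) and inhibitor in DMSO/Tween-20 preincubated 5 min at 37 °C. [1-14C]oleoyl-CoA (10 nmol, 0.05 μCi) then added for 5 min. Cholesteryl oleate extracted, separated by TLC and counted by scintillation. Four dilutions per compound, in triplicate.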

Rattus norvegicus [2] = organism: Rattus norvegicus; test: Percent change in total cholesterol (TC) in cholic acid (0.3%) -cholesterol (1.5%) -peanut oil(5.5%) -fed rats.; type: functional
In short: (§2)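 Rats fed ad libitum for 1 week on a diet with peanut oil (5.5%), cholesterol (1.5%) and cholic acid (0.3%), with compound mixed in at 0.05% of the diet. Sacrificed in the fed state. Plasma total and/or HDL cholesterol measured as percent change versus cholesterol-fed controls. Significance by ANOVA followed by Fisher's multiple range test, p < 0.05.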

O-acyltransferase [3] = biological target: T1, O-acyltransferase; test: Tested in vitro to inhibit Acyl coenzyme A:cholesterol acyltransferase in intestinal microsomes isolated from cholesterol-fed rabbits.; parameters: species or system Intestine; in short: as §1
Rattus norvegicus [4] = organism: Rattus norvegicus; test: Percent change in high density lipoprotein (HDL-cholesterol in cholesterol-fed rats.; type: functional; in short: as §2

Row | SMILES | IC50 (O-acyltransferase [1]) | Change (Rattus norvegicus [2]) | IC50 (O-acyltransferase [3]) | Change (Rattus norvegicus [4])
1 | CCCCCCCC/C=C/CCCCCCC(C)C(=O)Nc1c(OC)cc(OC)cc1OC (configuration not stated) | 36 nM | -40% |  | 
2 | CCCCCCCCCCC(C)C(=O)Nc1c(OC)cc(OC)cc1OC (configuration not stated) |  |  | 90 nM | 
3 | CCCCCCCC/C=C/CCCCCCC(C)(C)C(=O)Nc1c(OC)cc(OC)cc1OC | 44 nM | -60% |  | 
4 | CCCCCCCC/C=C/CCCCCCCC(=O)Nc1ccccc1OC | 8000 nM |  |  | 
5 | CCCCCCCC/C=C/CCCCCCCC(=O)Nc1cccc(C(=O)OC)c1C | > 5000 nM |  |  | 
6 | CCCCCCCC/C=C/CCCCCCCC(=O)Nc1c(C)cccc1OCC | 15 nM | -45% |  | 
7 | CCCCCCCCCCC(C)(C)C(=O)Nc1c(CC)cccc1CC | 390 nM |  |  | 
8 | CCCCCCCC/C=C/CCCCCCCC(=O)Nc1ccc(OC)cc1OC | 3000 nM |  |  | 
9 | CCCCCCCCCCCCC(C)(C)C(=O)Nc1c(OC)cc(OC)cc1OC | 63 nM | -45% |  | 19%
10 | CCCCCCCC/C=C/CCCCCCCC(=O)Nc1cccc(C)c1[N+](=O)[O-] | 12000 nM |  |  | 
11 | CCCCCCCCCCC(C)(C)C(=O)Nc1c(OC)cc(OC)cc1OCCCCCCC | 140 nM |  |  | 
12 | CCCCCCCCCCCCCCC(C)(C)C(=O)Nc1c(OC)cc(OC)cc1OC | 44 nM | -55% |  | 26%
13 | CCCCCCCC/C=C/CCCCCCCC(=O)Nc1cc(C(=O)OC)ccc1OC | 430 nM |  |  | 
14 | CCCCCCCCCCC(C)(C)C(=O)Nc1c(C)cccc1OC | 210 nM |  |  | 
15 | CCCCCCCC/C=C/CCCCCCCC(=O)Nc1cccc2c1CCCC2 | 350 nM |  |  | 
16 | CCCCCCCC/C=C\CCCCCCCC(=O)Nc1c(C)cccc1C |  | -38% | 43 nM | 
17 | CCCCCCCCCCCCC(CC)C(=O)Nc1c(OC)cc(OC)cc1OC (configuration not stated) | 52 nM | -11% |  | 
18 | CCCCCCCCCCC(C)(C)C(=O)Nc1c(C)cccc1Cl | 750 nM |  |  | 
19 | C=C(CCCCCCCCCC)C(=O)Nc1c(OC)cc(OC)cc1OC | 200 nM |  |  | 
20 | CCCCCCCCCCC(C)(C)C(=O)Nc1c(C)cccc1C | 1300 nM |  |  | 
21 | CCCCCCCC/C=C/CCCCCCCC(=O)Nc1c(F)cc(F)cc1F |  | 2% | 6300 nM | 
22 | CCCCCCCCCCC1(C(=O)Nc2c(OC)cc(OC)cc2OC)CCCCC1 | 70 nM | -43% |  | 
23 | CCCCCCCCC(C)(C)C(=O)Nc1c(OC)cc(OC)cc1OC | 59 nM | -43% |  | 53%
24 | CCCCCCCCCCC(CC)C(=O)Nc1c(OC)cc(OC)cc1OC (configuration not stated) |  |  | 73 nM | 
25 | CCCCCCCCCCCCCCC1(C(=O)Nc2c(OC)cc(OC)cc2OC)CC1 | 49 nM | -43% |  | 16%

Row | SMILES | IC50 (O-acyltransferase [1]) | Change (Rattus norvegicus [2]) | IC50 (O-acyltransferase [3]) | Change (Rattus norvegicus [4])
26 | CCCCCCCCCCC(C)(C)C(=O)Nc1c(C)cccc1OCC | 180 nM |  |  | 
27 | CCCCCCCCCCCCCCCCCC(=O)Nc1c(OC)cc(OC)cc1OC | 52 nM | -11% |  | 31%
28 | CCCCCCCC/C=C/CCCCCCCC(=O)Nc1ccccc1C(=O)c1ccccc1 | > 10000 nM |  |  | 
29 | CCCCCCCCCCC(C)(C)C(=O)Nc1ccc(C)c(C)c1 | 1660 nM |  |  | 
30 | CCCCCCCC/C=C/CCCCCCCC(=O)Nc1ccccc1C(C)C | 600 nM |  |  | 
31 | CCCCCCCC/C=C/CCCCCCCC(=O)Nc1c(C)cccc1C(C)C | 23 nM | -45% |  | 
32 | CCCCCCCCCCC(C)(C)C(=O)Nc1c(C)cc(Br)cc1C | 410 nM |  |  | 
33 | CCCCCCCC/C=C/CCCCCCCC(=O)Nc1ccc(OC)c(OC)c1 |  |  | 4500 nM | 
34 | CCCCCCCCCCCCCCCCC(C)(C)C(=O)Nc1c(OC)cc(OC)cc1OC | 87 nM | -34% |  | 13%
35 | CCCCCCCC/C=C/CCCCCCCC(=O)Nc1ccccc1-c1ccccc1 | 910 nM |  |  | 
36 | CCCCCCCC/C=C/CCCCCCCC(=O)Nc1cc(C(=O)OC)c(C)cc1C | 60 nM | -41% |  | 
37 | CCCCCCCCCCCCCCC(=O)Nc1c(OC)cc(OC)cc1OC | 65 nM |  |  | 
38 | CCCCCCCCCCC(C)(C)C(=O)Nc1ccc(C)cc1C | 680 nM |  |  | 
39 | CCCCCCCCCCCCCCCC(=O)Nc1c(OC)cc(OC)cc1OC | 54 nM | -38% |  | 
40 | CCCCCCCCCCC1(C(=O)Nc2c(OC)cc(OC)cc2OC)CCCCCC1 | 93 nM | -42% |  | 9%
41 | CCCCCCCCCCC(C)(C)C(=O)Nc1c(OC)cc(OC)cc1OCC(=O)O | > 1000 nM |  |  | 
42 | CCCCCCCCCCC(C)(C)C(=O)Nc1cc(C(=O)OC)ccc1OC | 130 nM |  |  | 
43 | CCCCCCCC/C=C/CCCCCCCC(=O)Nc1c(Cl)cc(Cl)cc1Cl | 30 nM | -44% |  | 
44 | CCCCCCCC/C=C/CCCCCCCC(=O)Nc1ccccc1Cl | 75000 nM |  |  | 
45 | CCCCCCCC/C=C/CCCCCCCC(=O)Nc1ccc(CC(=O)OCC)c(C)c1 | 3000 nM | -10% |  | 
46 | CCCCCCCC/C=C/CCCCCCCC(=O)Nc1c(OC)cc(OC)cc1OC |  | -38% | 51 nM | 
47 | CCCCCCCC/C=C/CCCCCCCC(=O)Nc1c(C(C)C)cccc1C(C)C | 7 nM | -21% |  | 
48 | CCCCCCCC/C=C/CCCCCCCC(=O)Nc1c(C)cc(C)cc1C | 700 nM | -27% |  | 
49 | CCCCCCCC/C=C/CCCCCCCC(=O)Nc1c(O)cc(OC)cc1OC | 150 nM |  |  | 
50 | CCCCCCCC/C=C/CCCCCCCC(=O)Nc1cc(OC)c(OC)cc1OC | 1100 nM |  |  | 

Row | SMILES | IC50 (O-acyltransferase [1]) | Change (Rattus norvegicus [2]) | IC50 (O-acyltransferase [3]) | Change (Rattus norvegicus [4])
51 | CCCCCCCCCCCCC(C)C(=O)Nc1c(OC)cc(OC)cc1OC (configuration not stated) |  | -39% |  | 
52 | CCCCCCCCCCC(C)(C)C(=O)Nc1c(OC)cc(OC)cc1OC [CL-976] |  |  |  | 94%
53 | CCCCCCCC/C=C/CCCCCCCC(=O)Nc1ccccc1CC | 1200 nM |  |  | 
54 | CCCCCCCC/C=C/CCCCCCCC(=O)Nc1c(C)cccc1OC | 20 nM | -30% |  | 
55 | CCCCCCCCCCCCCCC(C)C(=O)Nc1c(OC)cc(OC)cc1OC (configuration not stated) | 31 nM |  |  | 
56 | CCCCCCCC(C)(C)C(=O)Nc1c(OC)cc(OC)cc1OC | 180 nM | -13% |  | 2%
57 | CCCCCCCCCCC(C)(C)C(=O)Nc1c(C)cc(C)cc1C | 194 nM |  |  | 
58 | CCCCCCCC/C=C/CCCCCCCC(=O)Nc1ccc(C)cc1C(=O)OC | 9200 nM |  |  | 
59 | CCCCCCCCCCC(C)(C)C(=O)Nc1c(C(C)C)cccc1C(C)C | 210 nM |  |  | 
60 | CCCCCCCC/C=C/CCCCCCCC(=O)Nc1c(CC)cccc1CC | 17 nM | -51% |  | 
61 | CCCCCCCC/C=C/CCCCCCCC(=O)Nc1ccc(F)cc1F | 32000 nM | -19% |  | 
62 | CCCCCCCCCCC(C)(C)C(=O)Nc1c(OC)cc(OC)cc1OCC(=O)OC | 2300 nM |  |  | 
63 | CCCCCCCC/C=C/CCCCCCCC(=O)Nc1cc(C(=O)OC)c(OC)cc1OC | 1100 nM |  |  | 
64 | CCCCCCCCCC(C)(C)C(=O)Nc1c(OC)cc(OC)cc1OC |  | -53% | 59 nM | 86%
65 | CCCCCCCCCCC(CC)(CC)C(=O)Nc1c(OC)cc(OC)cc1OC | 97 nM |  |  | 
66 | CCCCCCCCCCC(C)(C)C(=O)Nc1c(O)cc(OC)cc1OC | 590 nM |  |  | 
67 | CCCCCCCCCCC(C)(C)C(=O)Nc1c(F)cc(F)cc1F | 260 nM |  |  | 
68 | CCCCCCCC/C=C/CCCCCCCC(=O)Nc1cc(Cl)c(OC)cc1OC | 520 nM | -7% |  | 
69 | CCCCCCCCCCC(C)(C)C(=O)Nc1c(C)cccc1C(C)C | 240 nM |  |  | 
70 | CCCCCCCCCCC1(C(=O)Nc2c(OC)cc(OC)cc2OC)CCCC1 | 32 nM | -67% |  | 45%
71 | CCCCCCCCCCCCC1(C(=O)Nc2c(OC)cc(OC)cc2OC)CC1 | 58 nM | -40% |  | 27%
72 | CCCCCCCCCCCCCC(=O)Nc1c(OC)cc(OC)cc1OC | 190 nM | -44% |  | 
73 | CCCCCCCCCCC1(C(=O)Nc2c(OC)cc(OC)cc2OC)CCC1 | 39 nM | -57% |  | 73%
